Experimental data reported in ChEMBL document CHEMBL1139003, “Novel endotoxin-sequestering compounds with terephthalaldehyde-bis-guanylhydrazone scaffolds” (Bioorg Med Chem Lett, 2006).

How the values were obtained:
Lipopolysaccharide (LPS) = assay: Binding affinity to lipid A moiety of LPS present in Gram negative bacteria by fluorescent probe method; type: functional
How it was run: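 Homogeneous, automated fluorescence displacement assay run in aqueous buffer. A fluorescent probe is bound to LPS and test ligand displaces it. ED50 is the ligand concentration that displaces 50% of the bound probe and is taken as relative binding affinity.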

J774.A1 = assay: Inhibition of LPS-induced production of nitric oxide in murine J774.A1 cells; type: functional, cell-based, Mus musculus
How it was run: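 Murine J774 cells grown in medium containing fetal bovine serum are stimulated with LPS. Nitric oxide production is read as nitrite. IC50 is the concentration giving 50% inhibition of NO.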

Mus musculus [1] = organism: Mus musculus; assay: Decrease in lethality in D-galactosamine-sensitized mice challenged with LPS at 200 ng/mouse
Mus musculus [2] = organism: Mus musculus; assay: Decrease in lethality in D-galactosamine-sensitized mice challenged with LPS at 200 ng/mouse; type: functional, organism-based
How it was run: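 Mice primed with D-galactosamine receive graded doses of test compound and are challenged with a supralethal LPS dose of 200 ng/mouse. The endpoint is lethality.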

Molecule	ED50 (Lipopolysaccharide (LPS)) [µM]	IC50 (J774.A1; Mus musculus, J774.A1) [µM]	IC50 (J774.A1; j774.a1) [µM]	Activity (Mus musculus [1])	Activity (Mus musculus [2])
COc1c(/C=N/N=C(N)N)ccc(/C=N/NC(=N)N)c1OC	42.3	28			
N=C(N)N/N=C/c1ccc(/C=N/NC(=N)N)cc1	34.6	24.4			
CCCCCCCCCCCCCCOc1c(/C=N/N=C(N)N)ccc(/C=N/N=C(N)N)c1OCCCCCCCCCCCCCC	> 500	14.9			
POLYMYXIN B [listing 1 of 2 here]			0.98		
N=C(N)N/N=C/c1ccc(/C=N/NC(=N)N)c(O)c1O	43.7	26.4			
POLYMYXIN B [listing 2 of 2 here]	1.67				
C=CCOc1c(/C=N/NC(=N)N)ccc(/C=N/NC(=N)N)c1OCC=C	29.9	9.64			

Further molecules by falling IC50 (J774.A1; Mus musculus, J774.A1), results first:

ED50 (Lipopolysaccharide (LPS)) [µM]	IC50 (J774.A1; Mus musculus, J774.A1) [µM]	IC50 (J774.A1; j774.a1) [µM]	Molecule	Activity (Mus musculus [1])	Activity (Mus musculus [2])
12.7	8.38		CCCOc1c(/C=N/N=C(N)N)ccc(/C=N/N=C(N)N)c1OCCC		
13.2	4.67		CCCCCCOc1c(/C=N/N=C(N)N)ccc(/C=N/NC(=N)N)c1OCCCCCC		
22.8	4.56		CCOc1c(/C=N/N=C(N)N)ccc(/C=N/N=C(N)N)c1OCC		
9.44	4.15		CCCCOc1c(/C=N/N=C(N)N)ccc(/C=N/NC(=N)N)c1OCCCC		
7.82	3.54		CCCCCOc1c(/C=N/N=C(N)N)ccc(/C=N/N=C(N)N)c1OCCCCC		
39.5	3.45		CCCCCCCCOc1c(/C=N/N=C(N)N)ccc(/C=N/N=C(N)N)c1OCCCCCCCC	Dose-dependent effect	Dose-dependent effect
